Assay outcomes deposited in PubChem BioAssay by several laboratories.
Tn7 DDE FP – inhibitors of Tn7 peptide binding to fibrin DD(E), primary screen, biochemical, fluorescence polarization, human fibrin, Tn7 probe; Fibrinogen beta chain (Homo sapiens), P02675; inhibition, % at 8.3 µM; FP displacement of FITC-Tn7 peptide from fibrin DD(E); 0% = median of compound wells per plate; actives 0.13% (n = 370,000);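 active means inhibition above the mean of compounds falling within the control limits plus 3 SD of them, cut at about 14% in these data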;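 further: 0% = plate median of compound wells and 100% = 10 µM Aha-Tn7 peptide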
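System: human fibrin DD(E); quantity: Fibrin-DD(E) at 2 µM final; also added: fluorescent Tn7 probe at 0.1 µM; compound dosing: single nominal test concentration of 8.3 µM per compound; schedule: 10 min preincubation, 3 h with tracer, room temperature; detection: fluorescence polarization of the labelled Tn7 tracer; repeats: one replicate per compound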
SKN-1 inh – suppressors of acrylamide-induced Pgst-4::GFP reporter in worms, primary screen, SKN-1 inhibitor project, whole organism, uHTS, GFP/RFP fluorescence ratio, strain VP596; C. elegans VP596 Pgst-4::GFP/RFP ratio, 24 h; actives 0.49% (n = 360,000); inhibition, % at 21.8 µM;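 active means interference check ratio from 0.5 to 1.5 plus GFP to RFP signal ratio inhibition reaching or exceeding a fixed threshold, cut at about 30% in these data, passing the limit was not always enough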
MT1-MMP act inh – blockers of MT1-MMP proenzyme processing, primary screen, HT1080 RFP-PRO-GFP cells, GFP/RFP fluorescence; AID 651647, 2012; actives 0.061% (n = 360,000); GFP/RFP ratio fluorescence, overnight; percent of plate control window, DMSO zero; GFP/RFP ratio change, % at 20 µM; Matrix metalloproteinase-14 (Homo sapiens), P50281;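 active means GFP/RFP ratio change of at least 30% with cell ATP level not reduced by more than half and red fluorescence within 50% of control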
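Assay system: HT1080 cells carrying an RFP-PRO-GFP reporter | Dosing: Single dose of 20 µM compound, 1% DMSO final | Incubation: Cells overnight before dosing, compound overnight, 37 °C, 5% CO2 | Evaluation: GFP/RFP fluorescence ratio | Control set: DMSO and RFP-L50D-GFP cell wells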
proKLK7 act – proKLK7 zymogen activators, primary screen, biochemical, fluorescence intensity; AID 652039, 2013; Kallikrein-7 (Homo sapiens), P49862; activation, % at 7 µM; purified proKLK7, EDANS-DABCYL substrate fluorescence; 100% is mature enzyme control, 0% vehicle; actives 0.9% (n = 370,000);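 active means activation above the mean of all tested compounds plus 3 SD, computed per campaign excluding outliers beyond control limits, cut at about 13% in these data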
Neddylation inh – inhibitors of cullin neddylation, primary screen, biochemical, TR-FRET, uHTS, NAE and Ubc12; NEDD8-conjugating enzyme Ubc12 (Homo sapiens) + NEDD8-activating enzyme E1 regulatory …; actives 0.58% (n = 360,000); AID 651699, 2012; calls only at 25 µM; in the data active means inhibition above about 36%
Target sequence (P61081 whole entry, looked up): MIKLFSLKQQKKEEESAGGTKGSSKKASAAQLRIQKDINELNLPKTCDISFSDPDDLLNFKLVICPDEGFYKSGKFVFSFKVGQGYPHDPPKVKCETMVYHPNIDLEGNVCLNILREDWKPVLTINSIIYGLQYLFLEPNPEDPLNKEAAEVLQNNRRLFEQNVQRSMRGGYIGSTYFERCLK
Target sequence (Q13564 whole entry, looked up): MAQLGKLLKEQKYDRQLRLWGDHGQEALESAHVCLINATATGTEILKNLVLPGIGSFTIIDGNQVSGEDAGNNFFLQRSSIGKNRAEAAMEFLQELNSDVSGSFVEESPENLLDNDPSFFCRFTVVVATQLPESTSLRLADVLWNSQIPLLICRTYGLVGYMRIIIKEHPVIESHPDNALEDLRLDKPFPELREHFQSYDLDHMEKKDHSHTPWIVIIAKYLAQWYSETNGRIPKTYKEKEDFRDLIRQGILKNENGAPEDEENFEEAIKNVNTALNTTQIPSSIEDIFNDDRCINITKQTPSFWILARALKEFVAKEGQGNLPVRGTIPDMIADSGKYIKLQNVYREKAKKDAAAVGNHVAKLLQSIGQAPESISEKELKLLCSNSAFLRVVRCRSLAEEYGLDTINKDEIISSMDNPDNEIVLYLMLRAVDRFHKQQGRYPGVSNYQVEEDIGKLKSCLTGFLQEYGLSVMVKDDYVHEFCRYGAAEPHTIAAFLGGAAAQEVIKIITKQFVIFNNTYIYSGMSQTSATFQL
Tn6 DDE FP – inhibitors of Tn6 peptide binding to fibrin DD(E), primary screen, biochemical, fluorescence polarization, human fibrin, Tn6 probe; Fibrinogen beta chain (Homo sapiens), P02675; Fibrin DD(E) TRITC-Tn6 fluorescence polarization displacement; inhibition, % at 8.3 µM; actives 0.21% (n = 370,000);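 active means inhibition above a per-campaign cutoff: mean of compounds within control limits plus 3 SD, cut at about 15% in these data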;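 further: 0% = median of all compound wells on the plate and 100% = blocking peptide control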
Tn7 DDE conf – inhibitors of Tn7 peptide binding to fibrin DD(E), confirmation, biochemical, fluorescence polarization, human fibrin, Tn7 probe; actives 5% (n = 460); inhibition, % at 8.3 µM; FP displacement of TRITC-Tn7 peptide from DD(E); 0% set at plate's compound-well median; shares compounds with Tn7 DDE FP;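 active means inhibition above the campaign cutoff, the mean of compounds within control limits plus 3 SD, cut at about 14% in these data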;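 further: 100% = median FP of high control wells holding Aha-Tn7 inhibitor peptide; displacers lower polarization since freed probe rises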
Tn7 DDE ctr – DD(E)-Tn7 binding inhibition, counter-screen; shares compounds with Tn7 DDE FP; AID 720633; actives 3% (n = 460); fibrin DD(E), TRITC-Tn7 probe displacement, fluorescence polarization; inhibition, % at 8.3 µM;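 active means inhibition above the cutoff, the mean of compounds lying between the control bounds plus 3 SD of those compounds, cut at about 17% in these data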;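 further: 0% = median of compound sample wells and 100% = excess unlabeled Aha-Tn7 peptide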
* = called active by the depositor; i = inactive; . = no result given. Most compounds without a hit are left out; they make up all but 2.2% or so of the library.

SMILES	Tn7 DDE FP	SKN-1 inh	MT1-MMP act inh	proKLK7 act	Neddylation inh	Tn6 DDE FP	Tn7 DDE conf	Tn7 DDE ctr
CCc1ccccc1NC(=S)NC1CC2CCC(C1)N2Cc1ccc(F)cc1 (stereo not drawn)	14*	7	-2	0	i	-11	-3	-11
COC(=O)/C=C/C(=O)Nc1cccc(C(F)(F)F)c1	14*	20	2	0	i	3	-2	-3
CCC/C=C/c1ccc(CN2C(C)C(=O)N(Cc3cn(CCC4OCCCO4)nn3)CCS2(=O)=O)cc1 (stereo not drawn)	5	11	5	0	i	2	.	.
O=[N+]([O-])c1ccc(CP(=O)(c2ccccc2)c2ccccc2)cc1	14*	2	-4	0	i	3	8	2
CC1CCCCC1NC(=O)c1ccc(N2CCCC2=O)cc1 (stereo not drawn)	5	-2	3	0	i	-3	.	.
O=C1C=C(NNC(=O)c2ccncc2)CC(c2ccccc2)C1 (stereo not drawn)	29*	-3	-4	-3	i	5	-7	-15
Cc1c(NS(=O)(=O)c2ccc([N+](=O)[O-])cc2)c(=O)n(-c2ccccc2)n1C	3	4	-5	0	i	1	.	.
CCOC(=O)c1ccc2[nH]c(C)c(C)c2c1	1	5	3	0	i	-9	.	.
CCOC(=O)CSc1nc(NCc2ccco2)c2ccccc2n1	15*	-5	1	0	i	-3	1	-2
CC(C)c1ccc(S(=O)(=O)N2CCN(C(=O)CN3C(=O)NC4(CCCC4)C3=O)CC2)cc1	-2	11	-1	0	i	-10	.	.
COCCNC(=O)[C@@H]1CSC2c3ccc(OC)c(OC)c3C(=O)N21 (stereo partly drawn)	-7	-3	0	-1	.	-3	.	.
O=C(Nc1ccccc1N1CCCCC1)c1cccc(Cl)c1	14*	15	0	0	i	0	-2	-8
Cc1cccc(NC(=S)Nc2ccc(Oc3ccccc3)cc2)n1	1	12	4	-1	i	2	.	.
C/C=C(\C)C(=O)O[C@@H]([C@H](O)c1cc2ccc(=O)oc2cc1OC)C(C)(C)O	2	8	1	-3	.	-1	.	.
O=C(O)c1cc(=O)c2c(OCC(O)COc3cccc4oc(C(=O)O)cc(=O)c34)cccc2o1	-2	-7	0	1	i	2	.	.
NC(=O)CC(NC(=O)Cc1ccc(Cl)cc1)c1ccc(NC2CCCC2)c([N+](=O)[O-])c1 (stereo not drawn)	14*	6	4	0	i	-4	7	5
CC(=O)Nc1ccc(-c2csc(NCCc3ccccc3)n2)cc1	17*	14	6	1	i	6	12	9
NC1=NC(=O)/C(=C/c2ccccc2OS(=O)(=O)c2ccccc2)S1	-3	2	3	0	i	0	.	.
CCOc1ccc(CCN2C(=S)N([C@@H](Cc3ccc(O)cc3)CN3CCC[C@@H]3CN3C(=S)NC[C@@H]3CC(C)C)C[C@@H]2CC(C)C)cc1	14*	10	-3	0	i	-1	10	3
COCCN1CCCC(CNCc2cn(C)nc2-c2ccc(Oc3ccccc3)cc2)C1 (stereo not drawn)	15*	0	8	1	i	2	-3	-6
CN(C)S(=O)(=O)c1ccc(C(=O)NCC(=O)N/N=C/c2cccs2)cc1	15*	-8	2	0	i	9	-2	-3
N=c1c(C(=O)NC2CCCC2)cc2c(=O)n3ccccc3nc2n1C1CCCCC1	2	-2	3	-4	.	9	.	.
Nc1cc(N2CCCCC2)c([N+](=O)[O-])cc1Cl	14*	11	1	0	i	-10	-5	-11
O=C(NC(=S)NC1CCSC1=O)c1ccccc1Cl (stereo not drawn)	15*	-12	2	0	i	-2	4	1
Cc1cccc(NC(=O)c2ccc(C(=O)c3ccccc3)cc2)n1	20*	19	-5	0	i	-3	5	-1
SMILES	Tn7 DDE FP	SKN-1 inh	MT1-MMP act inh	proKLK7 act	Neddylation inh	Tn6 DDE FP	Tn7 DDE conf	Tn7 DDE ctr
Cc1noc(C)c1S(=O)(=O)Nc1ccc(C(=O)NC2CCCCC2)cc1	-3	1	5	0	i	-4	.	.
N#Cc1cc2ccncc2c2ccccc12	5	7	-14	0	i	1	.	.
Cc1ccc2[nH]c3c(N4CCOCC4)ncnc3c2c1	-1	-13	22	2	.	-8	.	.
O=C(c1ccccc1)N1CCSc2sccc2C1=O	15*	-1	2	-1	i	9	5	-5
CCCOc1ccc(N/C=C/C(=O)c2ccc(OC)c(OC)c2)cc1	3	-20	-6	-18	i	6	.	.
COc1cc(C(c2c(O)nc(SC)[nH]c2=O)c2c(O)nc(SC)[nH]c2=O)cc(OC)c1OC	2	10	-2	-1	i	9	.	.
NS(=O)(=O)c1ccc(CCNc2nn3c(-c4ccc(F)c(Cl)c4)cnc3s2)cc1	14*	27	1	1	i	7	9	0
Cc1ccc2nc(-c3ccccc3)c(Cc3ccccc3C(F)(F)F)n2c1	16*	32	-5	0	i	6	1	-2
